Here are results for 21 compounds from ChEMBL document CHEMBL1154253, “Synthesis and serotonin transporter activity of sulphur-substituted alpha-alkyl phenethylamines as a new class of anticancer agents” (Eur J Med Chem, 2009).

One test deals with DG-75. The experiment in a line: Antiproliferative activity against human DG75 cells after 24 to 72 hrs by alamar blue assay. The class given is functional, cell-based. The method, boiled down:
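Cells seeded at 1–5 × 10⁴ per well and exposed to compound for the stated time. Alamar Blue was then added, followed by 4–6 h incubation at 37 °C in the dark. Fluorescence was read at excitation 544 nm and emission 590 nm. Medium-plus-dye background was subtracted, and untreated cells were set as 100% viability. Readings were in triplicate on two independent days.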

A short description of test [1]: Antiproliferative activity against human MUTU-I cells after 24 hrs by alamar blue assay.
In a further test the test system is HL-60. The experiment in a line: Antiproliferative activity against human HL60 cells after 24 hrs by alamar blue assay. The format is functional, cell-based. The following applies: HL-60, 24 h.
Test [2] concerns the target T1, Sodium-dependent serotonin transporter (Rattus norvegicus, UniProt P31652). The experiment in a line: Inhibition of [3H]5-HT reuptake at rat SERT expressed in HEK293 cells after 2 mins by liquid scintillation counting. The class given is cell-based.
The subject of a further test is HEK293. The experiment in a line: Cytotoxicity against human HEK293 cells after 48 hrs by neutral red assay. The format is cell-based. The following applies: HEK293, 48 h, read-out: pEC50 (converted). The method, boiled down: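 Neutral Red uptake: 5 × 10⁴ cells/well grown 24–36 h to sub-confluence, then treated 48 h. Cells incubated 3 ± 1 h with NR dye, washed and solubilised in 50% ethanol–1% acetic acid, and absorbance read at 540 nm (690 nm background). Viability given as % of vehicle-treated cells. pEC50 obtained by sigmoidal regression (Hill slope 1) using 4 concentrations in triplicate on two independent days. SERT-line values compared with parental HEK293 by two-way ANOVA with Bonferroni test. Sodium azide 30 mM and Triton-X 2% as positive controls.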

A further test relates to SH-SY5Y. The experiment in a line: Cytotoxicity against human SH-SY5Y cells after 48 hrs by neutral red assay. The format is functional, cell-based.
Test [3] deals with Sodium-dependent noradrenaline transporter (Homo sapiens, UniProt P23975). The experiment in a line: Inhibition of human noradrenaline transporter.
Test [4] concerns the target Sodium-dependent dopamine transporter (Homo sapiens, UniProt Q01959). The experiment in a line: Inhibition of human dopamine transporter.
Test [5] concerns the target Sodium-dependent serotonin transporter (Rattus norvegicus) (UniProt P31652). The experiment in a line: Inhibition of [3H]5-HT reuptake at rat SERT expressed in HEK293 cells assessed as serotonin reuptake at 100 uM after 2 mins by liquid scintillation counting. On the set-up: scale not given: the % may be the effect or the level left. The format is cell-based.
The target is the same in test [6]. The experiment in a line: Inhibition of [3H]5-HT reuptake at rat SERT expressed in HEK293 cells assessed as serotonin reuptake at […] after 2 mins by liquid scintillation counting. The class given is cell-based. On the set-up: scale not given: the % may be the effect or the level left.
Test [7] shares this target. The experiment in a line: Inhibition of [3H]5-HT reuptake at rat SERT expressed in HEK293 cells assessed as serotonin reuptake at 10 uM after 2 mins by liquid scintillation counting. The class given is cell-based. Also noted: scale not given: the % may be the effect or the level left. In outline: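 HEK293 TREx cells stably carrying rat SERT-FLAG were plated on poly-L-lysine, and expression was induced with tetracycline for 24 h. Cells were washed in TB buffer (10 mM HEPES, 150 mM NaCl, 2 mM KCl, 1 mM CaCl₂, 1 mM MgCl₂) and preincubated with compound for 5 min at 37 °C. [³H]5-HT (~1 Ci/mmol) uptake then ran 2 min at room temperature. Uptake was stopped with cold paroxetine-containing buffer, and cells were lysed in 2% SDS and counted by scintillation. Paroxetine-defined non-specific uptake was subtracted, and untreated cells were set as 100% reuptake.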

Test [8] has as its target T1, Sodium-dependent serotonin transporter. The experiment in a line: Inhibition of [3H]5-HT uptake at SERT in rat brain synaptosome. The format is tissue-based.
Test [9] addresses Sodium-dependent serotonin transporter (Rattus norvegicus) (UniProt P31652). The experiment in a line: Inhibition of [3H]5-HT reuptake at rat SERT expressed in HEK293 cells at 100 uM after 2 mins by liquid scintillation counting. The class given is cell-based.

Converted amounts (≈) assume the structure as drawn.

Sequence of Sodium-dependent serotonin transporter (Rattus norvegicus) (P31652 whole entry): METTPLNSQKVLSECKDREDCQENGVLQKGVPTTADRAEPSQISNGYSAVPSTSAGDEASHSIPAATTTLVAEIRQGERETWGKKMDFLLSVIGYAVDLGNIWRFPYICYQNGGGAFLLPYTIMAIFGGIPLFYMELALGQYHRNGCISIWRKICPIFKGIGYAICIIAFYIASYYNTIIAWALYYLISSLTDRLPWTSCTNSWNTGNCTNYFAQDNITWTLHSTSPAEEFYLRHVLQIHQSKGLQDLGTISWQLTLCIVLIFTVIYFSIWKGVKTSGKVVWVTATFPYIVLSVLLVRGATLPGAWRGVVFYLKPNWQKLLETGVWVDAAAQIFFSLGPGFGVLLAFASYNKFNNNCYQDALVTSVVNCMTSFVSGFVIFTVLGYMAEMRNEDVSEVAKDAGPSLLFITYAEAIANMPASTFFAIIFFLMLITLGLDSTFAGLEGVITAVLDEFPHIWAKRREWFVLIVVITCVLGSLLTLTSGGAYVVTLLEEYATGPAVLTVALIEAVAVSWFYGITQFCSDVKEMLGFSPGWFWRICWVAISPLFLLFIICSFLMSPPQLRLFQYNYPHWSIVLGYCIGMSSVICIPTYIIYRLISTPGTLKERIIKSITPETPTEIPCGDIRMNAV
T1 sequence (P31652 whole entry): as above
Sequence of Sodium-dependent noradrenaline transporter (P23975 whole entry): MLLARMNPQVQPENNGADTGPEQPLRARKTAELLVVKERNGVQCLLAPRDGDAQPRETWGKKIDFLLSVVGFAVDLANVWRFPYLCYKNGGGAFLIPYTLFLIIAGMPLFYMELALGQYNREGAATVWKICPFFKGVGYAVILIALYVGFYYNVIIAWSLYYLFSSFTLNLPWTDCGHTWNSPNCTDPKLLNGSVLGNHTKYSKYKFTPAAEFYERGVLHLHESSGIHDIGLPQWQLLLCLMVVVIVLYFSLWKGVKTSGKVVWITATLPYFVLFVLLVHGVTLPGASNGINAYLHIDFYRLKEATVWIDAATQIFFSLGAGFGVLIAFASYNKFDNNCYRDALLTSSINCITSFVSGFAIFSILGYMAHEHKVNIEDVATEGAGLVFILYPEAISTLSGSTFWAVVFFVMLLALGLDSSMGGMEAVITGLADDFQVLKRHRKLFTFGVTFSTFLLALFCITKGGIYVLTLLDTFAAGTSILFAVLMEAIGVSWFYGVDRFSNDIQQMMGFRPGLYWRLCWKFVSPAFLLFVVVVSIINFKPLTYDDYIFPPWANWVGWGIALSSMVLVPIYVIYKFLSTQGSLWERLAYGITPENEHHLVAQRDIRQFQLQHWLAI
Sequence of Sodium-dependent dopamine transporter (Q01959 whole entry): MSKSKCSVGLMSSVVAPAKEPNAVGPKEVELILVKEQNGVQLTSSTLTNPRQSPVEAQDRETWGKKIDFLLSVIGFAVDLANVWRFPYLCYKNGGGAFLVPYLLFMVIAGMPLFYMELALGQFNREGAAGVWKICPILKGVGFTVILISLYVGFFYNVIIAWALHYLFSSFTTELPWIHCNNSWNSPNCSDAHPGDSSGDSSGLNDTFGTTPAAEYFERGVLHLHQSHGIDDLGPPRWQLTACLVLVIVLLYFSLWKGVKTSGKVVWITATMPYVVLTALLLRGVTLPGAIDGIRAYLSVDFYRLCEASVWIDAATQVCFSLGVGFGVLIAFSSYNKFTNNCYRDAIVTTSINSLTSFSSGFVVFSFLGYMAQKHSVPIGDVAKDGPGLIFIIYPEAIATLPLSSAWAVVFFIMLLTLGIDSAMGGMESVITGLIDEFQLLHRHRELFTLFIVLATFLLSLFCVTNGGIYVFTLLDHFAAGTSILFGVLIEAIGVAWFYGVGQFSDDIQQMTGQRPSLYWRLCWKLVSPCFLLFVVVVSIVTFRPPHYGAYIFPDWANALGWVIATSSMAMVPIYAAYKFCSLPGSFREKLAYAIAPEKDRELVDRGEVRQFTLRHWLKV

On to `CC(=O)O[C@H]1C(=O)[C@@]2(C)[C@H]([C@H](OC(=O)c3ccccc3)[C@]3(O)C[C@H](OC(=O)[C@H](O)[C@@H](NC(=O)c4ccccc4)c4ccccc4)C(C)=C1C3(C)C)[C@]1(OC(C)=O)CO[C@@H]1C[C@@H]2O` [PACLITAXEL], for which the IC50 with DG-75 was 0.01 µM; in [1], 0.01 µM; with HL-60 it was 4 ng/mL (≈ 4.68 nM).
With `CC(N)Cc1ccc2c(c1)OCO2` (stereo not drawn) [TENAMFETAMINE], the IC50 came to 0.996 µM in test [2], 0.266 µM in test [3] and 0.89 µM in test [4]. Further, the values for the EC50 in the test with HEK293 and in the test on SH-SY5Y (read-out: pEC50 (converted)) were 324 µM and > 10000 µM, respectively.
On to `CC(N)Cc1ccc(S(C)(=O)=O)cc1` (stereo not drawn), for which the Activity in test [5] and in test [6] was 100% throughout. The EC50 with HEK293 and in the test on SH-SY5Y (read-out: pEC50 (converted)) was > 10000 µM throughout.
In turn, `CSc1ccc(CC(C)NC(C)C)cc1` (stereo not drawn) displayed an IC50 in test [2] of 1.85 µM. The EC50 with HEK293 is 30.9 µM; in the test on SH-SY5Y (read-out: pEC50 (converted)), 1950 µM.
`CSc1ccc(CC(C)N(C)O)cc1` (stereo not drawn): the IC50 in test [2] came to 1.87 µM. Further, the EC50 in the test with HEK293 was 24 µM; in the test with SH-SY5Y (read-out: pEC50 (converted)), 229 µM.
Regarding `CCCCCSc1ccc(C(N)CC)cc1` (stereo not drawn), in test [7], the Activity turned out to be 65%. Further, the EC50 in the test with HEK293 was 2690 µM; with SH-SY5Y (read-out: pEC50 (converted)), > 10000 µM.
On to `CCNC(C)Cc1ccc(SC)cc1` (stereo not drawn), for which, in test [2], half-maximal inhibition (IC50) was put at 0.963 µM. Besides, the EC50 is 16.2 µM in the test with HEK293 and 1860 µM in the test on SH-SY5Y (read-out: pEC50 (converted)).
With `CC(N)Cc1ccc(Cl)cc1` (stereo not drawn), the IC50 in test [8] is 0.182 µM; in test [3] it was 0.207 µM; in test [4] it was 0.424 µM.
For `CCSc1ccc(CC(N)CC)cc1` (stereo not drawn), the IC50 in test [2] was determined as 1.29 µM. Moreover, the EC50 with HEK293 was 5.13 µM; in the test on SH-SY5Y (read-out: pEC50 (converted)), 53.7 µM.
In turn, `CCC(Cc1ccc(SC)cc1)NC` (stereo not drawn) had an IC50 in test [2] of 0.437 µM. Further, the figures for the EC50 with HEK293 and in the test with SH-SY5Y (read-out: pEC50 (converted)) were 50.1 µM and 832 µM, respectively.
With `CCSc1ccc(CC(C)NO)cc1` (stereo not drawn), the IC50 in test [2] was found to be 0.625 µM. For the same compound, the EC50 in the test with HEK293 was 32.4 µM; in the test on SH-SY5Y (read-out: pEC50 (converted)), 708 µM.
The compound `CSc1ccc(CC(C)NC2CC2)cc1` (stereo not drawn) displayed an IC50 in [2] of 0.702 µM. In addition, the EC50 was 18.6 µM in the test on HEK293 and 372 µM in the test on SH-SY5Y (read-out: pEC50 (converted)).
The compound `CNC(C)Cc1ccc(SC)cc1` (stereo not drawn) returned an IC50 in test [2] of 0.417 µM. The EC50 in the test on HEK293 is 19.5 µM; in the test on SH-SY5Y (read-out: pEC50 (converted)), 1550 µM.
`CC(N)Cc1ccc(SC(C)(C)C)cc1` (stereo not drawn): the EC50 with HEK293 is 7.24 µM; in the test on SH-SY5Y (read-out: EC50), 1 µM; with SH-SY5Y (read-out: pEC50 (converted)), 20.4 µM. For the same compound, the inhibition in test [9] was 100%.
The compound `CCC(Cc1ccc(SC)cc1)NC1CC1` (stereo not drawn) came in with an IC50 in [2] of 0.872 µM. For the same compound, the figures for the EC50 in the test with HEK293 and with SH-SY5Y (read-out: pEC50 (converted)) were 10.7 µM and > 10000 µM, respectively.
The corresponding values for `CSc1ccc(CC(C)N(C)C)cc1` (stereo not drawn) are 0.52 µM, 20 µM and 1860 µM.
The matching figures for `C#CCNC(CC)Cc1ccc(SC)cc1` (stereo not drawn): 0.399 µM, 20.4 µM and 394 µM.
`CCSc1ccc(CC(CC)NO)cc1` (stereo not drawn): the midpoint of inhibition in [2], the IC50, lay at 1.45 µM. Also, the EC50 is 11.5 µM in the test with HEK293 and 1820 µM in the test on SH-SY5Y (read-out: pEC50 (converted)).
Regarding `CCNC(CC)Cc1ccc(SCC)cc1` (stereo not drawn), the midpoint of inhibition in test [2], the IC50, lay at 1.8 µM. Besides, the EC50 with HEK293 is 251 µM; with SH-SY5Y (read-out: pEC50 (converted)) it was 245 µM.
Take `CCSc1ccc(CC(C)N)cc1` (stereo not drawn): in test [2], the IC50 was determined as 1.4 µM. Besides, the figures for the EC50 with HEK293, in the test with SH-SY5Y (read-out: EC50) and in the test with SH-SY5Y (read-out: pEC50 (converted)) were 15.1 µM, 1 µM and 64.6 µM, respectively.
As to `COCCNC(C)Cc1ccc(SC)cc1` (stereo not drawn), the IC50 in [2] amounted to 3.58 µM. Moreover, the EC50 is 22.9 µM in the test on HEK293 and 1350 µM in the test with SH-SY5Y (read-out: pEC50 (converted)).
